The source of these data is ChEMBL document CHEMBL2169845 (J Med Chem, 2012).

Molecules are shown by their SMILES. Active and inactive are the calls of the source.

Series [1] concerns Mus musculus. The series can be described thus: Toxicity in SCID mouse assessed as body weight loss at 10 mg/kg, iv administered 5 days per week for 2 weeks relative to vehicle-treated control. It is filed as organism-based. Also noted: dose 10 mg/kg, route intravenous. The settings on record: in vivo. The method, boiled down: (§1)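 Tolerability tested in SCID mice given daily i.v. doses, 5 days a week for 2 weeks. Body weight loss tracked against a 10% threshold.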

For series [2], the system named is Mus musculus. The series can be described thus: Toxicity in SCID mouse assessed as body weight loss at 25 mg/kg, iv administered 5 days per week for 2 weeks relative to vehicle-treated control. The series is classed as organism-based. Also noted: dose 25 mg/kg, route intravenous. The note with it: in vivo. A digest of the protocol: as §1
In series [3] the target is T1, Apoptosis regulator Bcl-2 (Homo sapiens, UniProt P10415).
Series [4] is described as follows: Cytotoxicity against human NCI-H146 cells assessed as growth inhibition after 4 days by WST-8 assay. The settings on record: NCI-H146, 96 h. The series is classed as functional, cell-based. In general terms: Formazan colour is commonly taken as a measure of viable cells.
The subject of another series is NCI-H1417. The series can be described thus: Cytotoxicity against human H1417 cells assessed as growth inhibition after 4 days by WST-8 assay. It is filed as functional, cell-based. The settings on record: NCI-H1417, 96 h.
Series [5] is described as follows: Toxicity in iv dosed SCID mouse administered 5 days per week for 2 weeks. The note with it: in vivo. The series is classed as organism-based.
Series [6] relates to NCI-H146. The series can be described thus: Induction of apoptosis in human NCI-H146 cells assessed as cell viability at 10 nM after 24 hrs by trypan blue exclusion assay. It is filed as functional. The note with it: NCI-H146, 24 h, read-out: Activity. A digest of the protocol: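 H146 small-cell lung cancer cells exposed to serial compound concentrations for 24 hr, then collected and stained with trypan blue. Blue-stained or morphologically unhealthy cells were scored as dead, with at least 100 cells counted per sample.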

Series [7] deals with NCI-H146. The series can be described thus: Induction of apoptosis in human NCI-H146 cells assessed as cell viability after 24 hrs by trypan blue exclusion assay. The series is classed as functional, cell-based. A digest of the protocol: (§2)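 H146 cells exposed to a range of compound concentrations for 24 hr, then harvested and stained with trypan blue. Cells staining blue or looking morphologically unhealthy were scored as dead. At least 100 cells counted per sample.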

The target in series [8] is T1, Apoptosis regulator Bcl-2. The series is described as follows: Inhibition of N-terminal 6xHis-tagged human Bcl-2 expressed in Escherichia coli BL21 (DE3) after 2 hrs by fluorescence polarization assay. Background: Fluorescence polarisation rises when a labelled molecule tumbles more slowly, as on binding a larger partner.
Series [9] can be described thus: Inhibition of c-terminally truncated N-terminal 8xHis-tagged human Bcl-xL deletion mutant expressed in Escherichia coli BL21 (DE3) after 2 hrs by fluorescence polarization assay.
The test system of series [10] is NCI-H146. The series can be described thus: Induction of apoptosis in human NCI-H146 cells assessed as PARP cleavage at 30 nM after 24 hrs by Western blot analysis. The series is classed as functional, cell-based. The method, boiled down: (§3)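 H146 cells treated for 24 hr, then lysed on ice for 20 min in RIPA buffer with PMSF and protease inhibitors. Cleared lysates normalized by protein assay and run on 4–20% SDS-PAGE, then blotted to PVDF. Probed with rabbit antibodies to PARP and caspase-3 (cleaved forms detected), GAPDH as loading control, with HRP chemiluminescence detection.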

For series [11], the system named is NCI-H146. The series can be described thus: Induction of apoptosis in human NCI-H146 cells assessed as cell viability at 30 to 100 nM after 24 hrs by trypan blue exclusion assay. The series is classed as functional. A digest of the protocol: as §2
Series [12] deals with NCI-H146. The series is described as follows: Induction of apoptosis in human NCI-H146 cells assessed as caspase 3 activation at 30 nM after 24 hrs by Western blot analysis. It is filed as functional, cell-based. The method, boiled down: as §3
On the technique in general: A western blot detects proteins with antibodies after separation by electrophoresis.

In series [13] the test system is NCI-H146. The series is described as follows: Antitumor activity against human NCI-H146 cells xenografted in SCID mouse assessed as tumor regression at 50 mg/kg, iv administered 5 days per week for 2 weeks. It is filed as functional, organism-based. Also on record: dose 50 mg/kg. The method, boiled down:
(§4)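 SCID mice bearing H146 xenografts randomized at 40–110 mm3 tumor volume (mean 70 mm3), 8 per group. Dosed intravenously, daily, 5 days a week for 2 weeks, with a vehicle control group. Tumor size and body weight measured 3 times weekly during dosing and twice weekly afterwards. Tumor volumes reported as mean ± SEM.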

The test system of series [14] is Mus musculus. The series can be described thus: Toxicity in SCID mouse assessed as body weight loss at 50 mg/kg, iv administered 5 days per week for 2 weeks relative to vehicle-treated control. Also on record: dose 50 mg/kg, route intravenous. The series is classed as organism-based. The settings on record: in vivo. The method, boiled down:
as §1

Series [15] has as its system NCI-H146. The series is described as follows: Induction of apoptosis in human NCI-H146 cells assessed as caspase 3 activation at 100 nM after 24 hrs by Western blot analysis. The series is classed as functional, cell-based. A digest of the protocol:
as §3

For series [16], the system named is NCI-H146. The series is described as follows: Induction of apoptosis in human NCI-H146 cells xenografted in SCID mouse assessed as caspase 3 cleavage at 50 mg/kg, iv after 3 to 24 hrs by Western blot analysis. The series is classed as functional, organism-based. Also noted: dose 50 mg/kg. The method, boiled down:
(§5)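 SCID mice bearing H146 xenografts (100–200 mm3) received one i.v. dose, with a vehicle control group. Tumors harvested at 3, 6 and 24 h. PARP cleavage and caspase-3 cleavage assessed by Western blot.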

Series [17] concerns Mus musculus. The series can be described thus: Toxicity in SCID mouse assessed as body weight loss at 75 mg/kg, iv administered 5 days per week for 2 weeks relative to vehicle-treated control. Also on record: dose 75 mg/kg, route intravenous. The note with it: in vivo. The series is classed as organism-based. The method, boiled down:
as §1

Series [18] has as its system NCI-H146. The series is described as follows: Antitumor activity against human NCI-H146 cells xenografted in SCID mouse assessed as tumor growth inhibition at 50 mg/kg, iv administered 5 days per week for 2 weeks. It is filed as functional, organism-based. Also on record: dose 50 mg/kg. A digest of the protocol:
as §4

In series [19] the test system is NCI-H146. The series can be described thus: Induction of apoptosis in human NCI-H146 cells xenografted in SCID mouse assessed as PARP cleavage at 50 mg/kg, iv after 3 to 6 hrs by Western blot analysis. Also noted: dose 50 mg/kg. The series is classed as functional, organism-based. The method, boiled down: as §5
The test system of series [20] is NCI-H146. The series can be described thus: Induction of apoptosis in human NCI-H146 cells assessed as PARP cleavage at 100 nM after 24 hrs by Western blot analysis. It is filed as functional, cell-based. The method, boiled down:
as §3

Series [21] has as its system NCI-H146. The series is described as follows: Induction of apoptosis in human NCI-H146 cells xenografted in SCID mouse assessed as caspase 3 cleavage at 25 mg/kg, iv after 3 to 24 hrs by Western blot analysis. The series is classed as functional, organism-based. Also noted: dose 25 mg/kg. A digest of the protocol: as §5
The subject of series [22] is NCI-H146. The series is described as follows: Antitumor activity against human NCI-H146 cells xenografted in SCID mouse assessed as tumor free incidence at 25 mg/kg, iv measured on day 47 post tumor implantation. It is filed as functional, organism-based. Also noted: dose 25 mg/kg. The method, boiled down: as §4
For series [23], the system named is NCI-H146. The series can be described thus: Induction of apoptosis in human NCI-H146 cells xenografted in SCID mouse assessed as PARP cleavage at 25 mg/kg, iv after 3 to 6 hrs by Western blot analysis. It is filed as functional, organism-based. Also on record: dose 25 mg/kg. A digest of the protocol:
as §5

In series [24] the test system is NCI-H146. The series can be described thus: Antitumor activity against human NCI-H146 cells xenografted in SCID mouse assessed as tumor regression at 25 mg/kg, iv administered 5 days per week for 2 weeks. It is filed as functional, organism-based. Also on record: dose 25 mg/kg. The method, boiled down:
as §4

The nature of series [25]: Antitumor activity against human NCI-H146 cells xenografted in SCID mouse assessed as tumor free incidence at 25 mg/kg, iv measured on day 58 post tumor implantation. The series is classed as functional. A digest of the protocol: as §4
Series [26] concerns NCI-H146. The series can be described thus: Induction of apoptosis in human NCI-H146 cells assessed as caspase 3 activation at 10 nM after 24 hrs by Western blot analysis. The series is classed as functional, cell-based. The method, boiled down:
as §3

The subject of series [27] is NCI-H146. The series is described as follows: Induction of apoptosis in human NCI-H146 cells assessed as PARP cleavage at 10 nM after 24 hrs by Western blot analysis. It is filed as functional, cell-based. A digest of the protocol:
as §3

T1 sequence (P10415 whole entry): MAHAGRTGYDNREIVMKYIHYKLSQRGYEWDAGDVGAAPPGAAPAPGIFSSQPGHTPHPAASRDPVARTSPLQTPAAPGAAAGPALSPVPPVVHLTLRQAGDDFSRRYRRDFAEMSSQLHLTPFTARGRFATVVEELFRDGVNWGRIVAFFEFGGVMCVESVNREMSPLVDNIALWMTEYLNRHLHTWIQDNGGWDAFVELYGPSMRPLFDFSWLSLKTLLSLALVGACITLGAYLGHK

Regarding `Cc1c(C(=O)O)c(-c2cccc(N3CCN(c4ccc(NS(=O)(=O)c5ccc(N[C@H](CCN6CCC(O)CC6)CSc6ccccc6)c(S(=O)(=O)C(F)(F)F)c5)cc4)CC3)c2)c(-c2ccc(Cl)cc2)n1C(C)C`, the Activity with Mus musculus [1] was < 10%; with Mus musculus [2] it was > 10%; in the series on NCI-H146 [7], “Dose-dependent effect”. Also, the affinity in series [3] corresponds to a Ki of 0.8 nM. For the same molecule, the IC50 (usually the concentration that gives 50% inhibition) in series [4] was 13 nM; in the series with NCI-H1417 it was 9 nM; in series [8], 4 nM; in series [9] it was 3.9 nM. In [5], this molecule registered an MTD at 2 weeks of 10 mg/kg. In addition, in the series on NCI-H146 [6], the viability at 0.01 µM is > 50%.
For `CC1(C)CCC(c2ccc(Cl)cc2)=C(CN2CCN(c3ccc(C(=O)NS(=O)(=O)c4ccc(N[C@H](CCN5CCOCC5)CSc5ccccc5)c(S(=O)(=O)C(F)(F)F)c4)cc3)CC2)C1` [NAVITOCLAX], the outcome in the series with NCI-H146 [10] and with NCI-H146 [12] was Active. Further, the Activity in the series with NCI-H146 [11] is >50%; with NCI-H146 [7], “Dose-dependent effect”.
Consider `Cc1c(C(=O)O)c(-c2cccc(N3CCN(c4ccc(NS(=O)(=O)c5ccc(N[C@H](CCN6CCC(O)CC6)CSc6ccccc6)c(S(=O)(=O)C(F)(F)F)c5)cc4)CC3)c2)c(-c2ccc(Cl)cc2)n1C`, for which the outcome in the series on NCI-H146 [13] was inactive. The Activity in the series on Mus musculus [14] is < 10%; in the series on Mus musculus [17], > 10%; in the series with NCI-H146 [7], “Dose-dependent effect”. Besides, the result with NCI-H146 [15], with NCI-H146 [16], with NCI-H146 [19] and in the series on NCI-H146 [20] was Active. In addition, the Ki – broadly, a dissociation constant, usually derived from enzyme kinetics or from competition with a known ligand – in [3] was determined as 2.4 nM. Besides, the IC50 worked out at 108 nM in series [4], 125 nM with NCI-H1417, 10.2 nM in series [8] and 7 nM in series [9]. Besides, the MTD at 2 weeks in series [5] came out at 50 mg/kg. Besides, the TGI result in the series with NCI-H146 [18] is “Active”.
Take `CCn1c(C)c(C(=O)O)c(-c2cccc(N3CCN(c4ccc(NS(=O)(=O)c5ccc(N[C@H](CCN6CCC(O)CC6)CSc6ccccc6)c(S(=O)(=O)C(F)(F)F)c5)cc4)CC3)c2)c1-c1ccc(Cl)cc1`: the result in the series with NCI-H146 [21], in the series with NCI-H146 [22], with NCI-H146 [23], with NCI-H146 [24], in the series with NCI-H146 [26] and in the series with NCI-H146 [27] was Active. Besides, the Activity in the series with Mus musculus [14] is > 10%; in the series on Mus musculus [2] it was < 10%; in series [25], 71%; in the series on NCI-H146 [7] it was “Dose-dependent effect”. The molecule further yielded a Ki in series [3] of 1.2 nM. The half-inhibitory concentration (IC50) came out at 22 nM in series [4], 21 nM with NCI-H1417, 5.4 nM in series [8] and 6 nM in series [9]. In [5], this molecule registered an MTD at 2 weeks of 25 mg/kg. Besides, in the series with NCI-H146 [6], the viability at 0.01 µM was > 50%.
